# From PubChem
# Shown are actives, neighbours in structure and some others; about 0.72% of the full set was active somewhere.
# Arbovirus anti: blocks arbovirus infection; arbovirus infection cell-based antiviral screen; inhibition, % at 10 µM; hit rate 0.37% among 200,000; in the data active means inhibition above about 30%
# TNAP inh hi DEA: blocks human TNAP under high phosphate acceptor concentration; purified TNAP, CDP-star luminescence, 1 M DEA; P05186; inhibition, % at 20 µM; hit rate 0.03% among 200,000;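 active means over 50% inhibition of tissue-nonspecific alkaline phosphatase at 20 µM in the single-dose screen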
# TNAP inh noacc: blocks human TNAP activity with no phosphate acceptor present; P05186; purified TNAP, CDP-star luminescence, 30 min; inhibition, % at 20 µM; hit rate 0.26% among 200,000; AID 1012;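 active means tissue-nonspecific alkaline phosphatase inhibition above about 50% at 20 µM in the single-dose screen, limit read from the data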
# TNAP act hi DEA: increases human TNAP activity under high phosphate acceptor concentration; purified TNAP, CDP-star luminescence, 1 M DEA, 30 min; stronger effect = higher value; 0 = EDTA background, 1 = DMSO-only activity; 200,000 tested, under 10 active; AID 1136; activation factor at 20 µM;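 active means activation factor at least 2 at 20 µM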
#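 Test system – human TNAP · Doses – 20 µM single point · Incubation – 30 min, room temperature · Signal – luminescent substrate turnover signal · Read-out basis – activation factor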
# PKD1 kinase inh: inhibitors of human PKD1 kinase; Q15139; PKD1 kinase fluorescence polarization assay; inhibition, % (concentration not given with the values); hit rate 0.056% among 200,000; in the data active means inhibition above about 50%
# Target sequence (Q15139 whole entry, looked up): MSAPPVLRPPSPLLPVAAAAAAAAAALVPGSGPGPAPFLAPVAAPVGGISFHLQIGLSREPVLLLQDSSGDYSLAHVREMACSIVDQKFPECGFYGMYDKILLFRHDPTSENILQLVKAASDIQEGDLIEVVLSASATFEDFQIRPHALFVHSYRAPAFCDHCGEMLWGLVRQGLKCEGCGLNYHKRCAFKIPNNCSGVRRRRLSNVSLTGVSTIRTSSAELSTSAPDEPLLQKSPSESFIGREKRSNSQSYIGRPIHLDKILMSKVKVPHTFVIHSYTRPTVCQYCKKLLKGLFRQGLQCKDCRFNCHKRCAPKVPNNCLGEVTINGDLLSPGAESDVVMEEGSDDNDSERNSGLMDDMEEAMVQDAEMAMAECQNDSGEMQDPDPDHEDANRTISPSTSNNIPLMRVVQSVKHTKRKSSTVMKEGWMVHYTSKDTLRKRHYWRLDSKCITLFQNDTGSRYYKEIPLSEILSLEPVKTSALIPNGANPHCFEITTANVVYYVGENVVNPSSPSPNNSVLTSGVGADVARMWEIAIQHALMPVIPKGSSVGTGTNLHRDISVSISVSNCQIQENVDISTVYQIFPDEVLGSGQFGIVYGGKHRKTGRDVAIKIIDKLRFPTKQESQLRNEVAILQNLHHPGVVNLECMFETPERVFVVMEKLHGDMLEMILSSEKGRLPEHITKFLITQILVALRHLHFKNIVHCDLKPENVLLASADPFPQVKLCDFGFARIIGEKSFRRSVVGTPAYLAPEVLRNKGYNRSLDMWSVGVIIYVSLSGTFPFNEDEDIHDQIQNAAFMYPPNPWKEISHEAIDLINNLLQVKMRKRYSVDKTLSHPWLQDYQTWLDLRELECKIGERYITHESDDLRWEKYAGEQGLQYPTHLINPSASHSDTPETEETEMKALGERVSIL
# Numbers stand for hits; – = inactive.
SMILES,Arbovirus anti,TNAP inh hi DEA,TNAP inh noacc,TNAP act hi DEA,PKD1 kinase inh
CCCCc1n[nH]c2c1C(=O)CC(C)(C)C2,–,–,86.6,–,–
COc1ccc(NC(=O)c2cc3cccc(OC)c3oc2=Nc2ccc(C(=O)O)cc2)cc1OC,31.5,–,–,–,–
COc1ccc(Br)cc1CN(C)CC(=O)Nc1cccc(S(N)(=O)=O)c1,–,–,–,–,–
CCNS(=O)(=O)c1ccc(NC(=O)c2ccc(Cn3cc(Br)cn3)o2)cc1,–,–,–,–,–
COc1cccc(NC(=O)CSc2nc3ccsc3c(=O)n2-c2ccc(C(=O)O)cc2)c1,–,–,–,–,–
O=P(O)(O)c1ccccc1OCCOCCOc1ccccc1P(=O)(O)O,–,–,72.2,–,–
CC(C)Oc1cccc(C(=O)NC(=S)Nc2ccccc2)c1,35.9,–,–,–,–
CC(Oc1ccc2ccc(=O)oc2c1)C(=O)c1ccccc1 (stereo not given),–,–,–,–,–
COc1ccc(Br)cc1CN(C)CC(=O)Nc1c(Cl)cccc1Cl,30,–,–,–,–
O=C(CSc1n[nH]c(-c2ccccc2)n1)Nc1ccc(Br)cn1,–,–,57.4,–,–
C/C(=N\NC(=O)c1cc(C(C)C)[nH]n1)c1ccco1,–,–,–,–,–
COCCn1c(-c2ccccc2)cnc1SCC(=O)Nc1cccc2ccccc12,38,–,–,–,–
OCCCNCc1cccc2ccccc12,–,–,–,–,–
S=c1[nH]nc(-c2ccco2)n1/N=C/c1ccc(Cl)cc1,–,–,54.0,–,–
CN(C)c1ccc(/C=C2\N=C(c3ccc(Cl)c([N+](=O)[O-])c3)NC2=O)cc1,–,–,50.5,–,–
COc1cc(Br)cc(-c2nc3c(c(=O)[nH]c(=O)n3Cc3ccccc3)n2C)c1O,52.7,–,–,–,–
COC(=O)c1ccccc1NC(=O)CN1CCC(NC(=O)c2ccc(C)cc2)CC1,55,–,–,–,–
Cc1ccc(C)c(N/N=C2\CCCNC2=O)c1,–,–,–,–,–
O=C(N/N=C/c1ccco1)c1cc(-c2ccc(Cl)s2)[nH]n1,–,–,54,–,–
Fc1ccc(Br)cc1C1C=C(c2ccc(Br)s2)Nc2ncnn21 (stereo not given),37,–,–,–,–
O=C1N=c2ccccc2=C1c1sc(Nc2ccc(O)cc2)nc1O,35.6,–,81.6,–,–
CC12CCC(C)(c3nc4ccccc4nc31)C2(C)C,–,–,–,–,–
Cc1c(CCOC(=O)c2ccc([N+](=O)[O-])cc2)sc[n+]1CC(=O)c1ccccc1,–,–,–,–,–
O=C1c2ccccc2C(Nc2ccc(S(=O)(=O)N3CCCCC3)cc2)N1c1ccccn1 (stereo not given),31.5,–,–,–,–
Cc1c(CCO)sc[n+]1CC(=O)OCCC12CC3CC(CC(C3)C1)C2,–,–,61.9,–,–
SMILES,Arbovirus anti,TNAP inh hi DEA,TNAP inh noacc,TNAP act hi DEA,PKD1 kinase inh
Cc1c(CCOC(=O)C23CC4CC(CC(C4)C2)C3)sc[n+]1CC#N,–,–,56.7,–,–
COc1ccc(/C=C(\C#N)C(=O)OCC(=O)Nc2ccc(-c3nc4ccc(C)cc4s3)cc2)cc1,–,–,–,–,–
COC(=O)C(C)NC(=O)CNS(=O)(=O)c1ccc(F)cc1 (stereo not given),–,–,–,–,–
CCOC(=O)c1n[nH]c(=O)c2ccccc12,–,–,–,–,–
CC(C)Sc1ncc(S(=O)(=O)c2ccccc2)c(=O)[nH]1,–,–,–,–,–
Cc1ccc(NS(=O)(=O)c2cc([N+](=O)[O-])ccc2NNC(=S)Nc2cccc(Cl)c2)c(C)c1,–,58,–,–,–
CCCN1Cc2cccc(C(=O)N3CCN(c4cc(Cl)ccc4C)CC3)c2C1=O,47.2,–,–,–,–
CSc1ccccc1NC(=O)CN1CC(C)OC(C)C1 (stereo not given),–,–,–,–,–
CC(C)c1ccc(OCC(=O)N(Cc2ccccc2)c2ccccn2)cc1,–,–,–,–,–
CCc1ccc(CCC(=O)Nc2ccccc2C(=O)O)o1,38,–,–,–,–
O=[N+]([O-])c1ccc(O)c(/C=N/NC2=NS(=O)(=O)c3ccccc32)c1,–,–,73.4,–,–
O=C(O)CC(NC(=O)Cc1ccc([N+](=O)[O-])cc1)c1ccc2c(c1)OCO2 (stereo not given),–,–,–,–,–
C/C(=N/NC(=O)c1cc(-c2ccc(Br)s2)[nH]n1)c1ccco1,–,–,–,–,–
Cc1noc(NS(=O)(=O)c2ccc(NC(=O)CSc3n[nH]c(-c4ccccc4)n3)cc2)c1C,–,–,60.1,–,–
CC1=NN2C(=N)/C(=C\c3ccc(SCc4ccccc4)o3)C(=O)N=C2S1,34.9,–,–,–,–
CC(C)(C)c1cc[n+](CC(=O)Nc2cc(C(F)(F)F)ccc2N2CCOCC2)cc1,–,–,–,–,–
O=C(CSc1ncn[nH]1)Nc1ccc(S(=O)(=O)Nc2ncccn2)cc1,–,–,–,–,–
CCCCn1c(NCc2ccccc2O)nc2ccccc21,–,–,–,–,–
O=S(=O)(c1cccc2cccc(Cl)c12)N1CCCC1,–,–,–,–,–
COc1ccc(CCNC(=S)Nc2cccc(C)c2C)cc1,–,–,–,–,–
S=c1[nH]nc(-c2ccco2)n1/N=C/c1ccccc1Cl,–,–,–,–,–
C/C(N)=C(/C#N)C(=O)CSc1ccccc1F,–,–,–,–,–
CCN(CC)c1ccc(NC(=O)c2c(OC)cccc2OC)c(C)c1,37.9,–,–,–,–
COc1cccc(-c2cc(N3C(=O)Nc4ccccc4N3O)n[nH]2)c1,–,–,–,–,–
COc1ccccc1N1CCN(/N=C/c2ccc(O)c(O)c2)CC1,–,–,53.9,–,–
SMILES,Arbovirus anti,TNAP inh hi DEA,TNAP inh noacc,TNAP act hi DEA,PKD1 kinase inh
Cc1nc2c(C(=O)NCc3ccccc3Cl)c[nH]n2c(=O)c1Cl,–,–,–,–,–
O=c1oc(-c2cccs2)nc2sc3c(c12)CCCC3,34.4,–,–,–,–
O=C1c2ccccc2C(Nc2ccc(S(=O)(=O)N3CCOCC3)cc2)N1c1cccnc1 (stereo not given),–,–,–,–,–
CCOc1ccc(-c2cc(N3C(=O)Nc4ccccc4N3O)n[nH]2)cc1,–,–,52.1,–,–
COc1ccc(C2CC(=O)Nc3n[nH]c(-c4ccccc4)c32)cc1OC (stereo not given),–,–,64.2,–,–
Cc1ccc2c(c1)C1CCCC3C1N2CC(=O)N3Cc1ccccc1 (stereo not given),32.2,–,–,–,–
CCCCCCc1cc2cc(C(=O)Nc3ccccc3OC)c(=O)oc2cc1O,80,–,–,–,–
Cc1c(NC(=O)CSc2n[nH]c(-c3ccccc3)n2)c(=O)n(-c2ccccc2)n1C,–,–,52.8,–,–
Cc1nn(C)c(C)c1N1C(=O)c2cccc3c(Br)ccc(c23)C1=O,–,–,–,–,–
